Measurements from ChEMBL document CHEMBL1154534, “Ultrasound promoted synthesis of 2-imidazolines in water: a greener approach toward monoamine oxidase inhibitors” (Bioorg Med Chem Lett, 2009).

Experiments:
[1] = molecular target: T1, Amine oxidase [flavin-containing] A (Rattus norvegicus, UniProt P21396); assay: Binding affinity to MAOA imidazoline binding site in rat brain mitochondrial homogenate assessed as 4-hydroxyquinoline production by spectrophotometry; format: tissue-based
T1 sequence (P21396 whole entry): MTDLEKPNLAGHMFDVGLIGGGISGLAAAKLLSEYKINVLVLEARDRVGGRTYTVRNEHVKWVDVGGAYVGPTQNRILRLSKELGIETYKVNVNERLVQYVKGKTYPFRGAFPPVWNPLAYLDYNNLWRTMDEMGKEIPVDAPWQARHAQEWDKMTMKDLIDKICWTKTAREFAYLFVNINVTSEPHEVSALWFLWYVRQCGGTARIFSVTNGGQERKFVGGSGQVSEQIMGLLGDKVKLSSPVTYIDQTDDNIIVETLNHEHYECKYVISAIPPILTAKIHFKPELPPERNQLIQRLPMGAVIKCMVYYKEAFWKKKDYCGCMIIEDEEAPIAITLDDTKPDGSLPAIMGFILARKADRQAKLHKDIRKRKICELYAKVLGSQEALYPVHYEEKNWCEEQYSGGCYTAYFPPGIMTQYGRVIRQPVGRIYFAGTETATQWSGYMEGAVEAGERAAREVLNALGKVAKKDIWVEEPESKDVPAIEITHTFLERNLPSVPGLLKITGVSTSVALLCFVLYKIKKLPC
How it was run: (§1)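 Rat brain mitochondrial homogenates, with protein measured by Bradford. Fractions were preincubated for 5 min at 37 °C with 250 nM selegiline (MAO-A assay) or 250 nM clorgyline (MAO-B assay). Compounds were added in DMSO, followed 5 min later by kynuramine at its KM for each isoform. Incubation ran 30 min at 37 °C and was stopped with trichloroacetic acid, then centrifuged. 4-Hydroxyquinoline was read at 314 nm, or by fluorescence (ex 315/em 380 nm) if compounds interfered.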

[2] = molecular target: T2, Amine oxidase [flavin-containing] B (Rattus norvegicus, UniProt P19643); assay: Binding affinity to MAOB imidazoline binding site in rat brain mitochondrial homogenate assessed as 4-hydroxyquinoline production by spectrophotometry; format: tissue-based; how it was run: as §1
T2 sequence (P19643 whole entry): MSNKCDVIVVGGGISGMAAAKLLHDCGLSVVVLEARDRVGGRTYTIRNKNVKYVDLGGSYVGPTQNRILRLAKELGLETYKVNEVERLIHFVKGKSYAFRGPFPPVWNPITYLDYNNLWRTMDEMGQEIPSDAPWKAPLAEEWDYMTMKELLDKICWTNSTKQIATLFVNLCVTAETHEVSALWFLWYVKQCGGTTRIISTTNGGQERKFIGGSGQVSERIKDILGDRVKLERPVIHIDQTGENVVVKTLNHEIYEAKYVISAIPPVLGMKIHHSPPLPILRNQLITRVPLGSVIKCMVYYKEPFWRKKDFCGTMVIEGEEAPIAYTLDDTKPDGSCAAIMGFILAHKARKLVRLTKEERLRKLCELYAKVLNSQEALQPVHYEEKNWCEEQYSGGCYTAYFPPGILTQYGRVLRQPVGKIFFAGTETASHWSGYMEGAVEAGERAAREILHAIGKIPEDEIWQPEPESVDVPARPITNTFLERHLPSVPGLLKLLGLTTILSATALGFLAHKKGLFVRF

Rattus norvegicus [3] = organism: Rattus norvegicus; assay: Selectivity index, ratio of Ki rat for MAOA to Ki for rat MAOB
Rattus norvegicus [4] = organism: Rattus norvegicus; assay: Selectivity index, ratio of Ki rat for MAOB to Ki for rat MAOA

Row | Compound | Ki [1] [µM] | Ki [2] [µM] | Ratio Ki (Rattus norvegicus [3]) | Ratio Ki (Rattus norvegicus [4]) | IC50 [1] [µM] | IC50 [2] [µM]
1 | c1coc(C2=NCCN2)c1 | > 1000 | > 1000 |  |  |  | 
2 | COc1ccc(C2=NCCN2)cc1OC | 13.6 | 1000 | 0.013 | 73 |  | 
3 | c1ccc2nc(C3=NCCN3)ccc2c1 | 4.86 | 5.32 | 0.91 |  | 12.7 | 13.3
4 | c1ccc(C2=NCCN2)cc1 | 28.8 | 21.3 | 1.35 |  |  | 
5 | O=[N+]([O-])c1cccc(C2=NCCN2)c1 | > 1000 | 19.3 | > 51.9 |  |  | 
6 | c1ccc(C2=NCCN2)nc1 | > 1000 | 25.3 | > 39.5 |  |  | 
7 | c1ccc2oc(C3=NCCN3)cc2c1 | 24.9 | 3.63 |  |  | 65 | 9.1
8 | O=C(Oc1ccc(C2=NCCN2)cc1)c1ccccc1 | 12.8 | 1.38 | 9.27 |  |  | 
9 | Clc1ccc(C2=NCCN2)cc1 | 166 | 5.35 | 31.1 |  |  | 
10 | c1ccc2cc(C3=NCCN3)ccc2c1 [BENAZOLINE] | 13.9 | 1.49 | 9.32 |  |  | 
11 | Clc1ccc(C2=NCCN2)c(Cl)c1 | 28.8 | 3.98 | 10.5 |  |  | 
12 | COc1ccc(C2=NCCN2)cc1 | 15.8 | 32.7 | 0.48 |  |  | 
13 | Clc1ccccc1C1=NCCN1 | > 1000 | 24.6 | > 40.7 |  |  | 
14 | COc1cc(C2=NCCN2)cc(OC)c1OC | 114 | 1000 | 0.114 |  |  | 
15 | O=[N+]([O-])c1ccc(C2=NCCN2)cc1 | 181 | > 1000 | < 0.181 |  |  | 
16 | Cc1ccc(C2=NCCN2)cc1 | 102 | 13.1 | 7.79 |  |  | 
